# Measurements pooled from the literature.
# Lines come from different studies, so protocols differ.
# Cell line: UACC-62
# Read-out: cell growth or viability
SMILES,technique,tested at,time,measurement,value
COc1ccc(C(=O)/C=C/c2cccnc2)cc1S(N)(=O)=O,SRB,,48 h,GI50,12.9 µM
COc1cc(-c2ccc(-c3ccc(C(=N)N)nc3)s2)cc(OC)c1OC,SRB,,,GI50,1.73 µM
COc1ccc(C(=O)/C=C/c2cccc3ccccc23)cc1S(N)(=O)=O,SRB,10 µM,,inhibition,158%
O=C1NCCc2[nH]c(-c3ccncc3)cc21,,,,IC50,6.12 µM
COc1ccc(-c2ccc(-c3ccc(C(=N)N)nc3)s2)cc1,SRB,,,GI50,1.81 µM
O=C1NC(=NCc2cccs2)S/C1=C\c1ccc2ncccc2c1,,,,IC50,> 10 µM
Cc1cc(C)n(C(=S)[S][Au][PH](CCCCCC[PH]([Au][S]C(=S)n2nc(C)cc2C)(c2ccccc2)c2ccccc2)(c2ccccc2)c2ccccc2)n1,,,,GI50,0.25 µM
COc1cccc(Oc2ccccc2NC(=O)CNC(=O)c2cccc3ccccc23)c1,SRB,,48 h,GI50,0.209 µM
